Results published in ChEMBL document CHEMBL4414673, “The DESIGNER Approach Helps Decipher the Hypoglycemic Bioactive Principles of Artemisia dracunculus (Russian Tarragon)” (J Nat Prod, 2019).
Calls of active or inactive are those of the source. The rule behind the calls is not given here.

How the values were obtained:
[1] = Toxicity in high fat diet-induced obese C57BL/6J mouse assessed as effect on body weight at 300 mg/kg administered via gavage for 2 weeks and measured after 6 hrs post does; type: organism-based; conditions: in vivo, po
Summary of the method: (§1)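 Male C57BL/6J mice on a 60% kcal fat diet from 4 weeks of age were weighed weekly. Body weights at 20 weeks of age are reported for mice randomized to the gavage treatment groups, as mean ± SD versus vehicle.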

Mus musculus [2] = assay: Effect on insulin signalling in high fat diet-induced obese C57BL/6J mouse assessed as effect on AKT phosphorylation at threonine 308 residue expression in adipose tissue at 100 to 300 mg/kg administered via gavage for 2 weeks and measured after 6 hrs post dose by Western blot analysis; type: functional, organism-based
Summary of the method: (§2)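 Male C57BL/6J mice, singly housed, were fed a 60% kcal fat diet from 4 weeks of age for 16 weeks and acclimated to gavage for 2 weeks. They got one gavage dose of 100 or 300 mg/kg in Labrasol vehicle and were euthanized at 6 h. Muscle, liver or gonadal fat was lysed in HEPES/Igepal buffer, and 50 μg protein was immunoblotted with chemiluminescent detection.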

[3] = Toxicity in high fat diet-induced obese C57BL/6J mouse assessed as effect on body weight at 100 to 300 mg/kg administered via gavage for 2 weeks and measured after 6 hrs post dose; type: organism-based; conditions: in vivo, po; summary of the method: as §1
[4] = target: RAC-alpha serine/threonine-protein kinase (Mus musculus) (UniProt P31750); assay: Activation of insulin signalling in palmitate-induced insulin resistant mouse C2C12 cells assessed as upregulation of AKT phosphorylation at threonine 308 and Ser273 residue at 10 ug/ml by Western blot analysis; type: cell-based
RAC-alpha serine/threonine-protein kinase (Mus musculus), sequence (P31750 whole entry): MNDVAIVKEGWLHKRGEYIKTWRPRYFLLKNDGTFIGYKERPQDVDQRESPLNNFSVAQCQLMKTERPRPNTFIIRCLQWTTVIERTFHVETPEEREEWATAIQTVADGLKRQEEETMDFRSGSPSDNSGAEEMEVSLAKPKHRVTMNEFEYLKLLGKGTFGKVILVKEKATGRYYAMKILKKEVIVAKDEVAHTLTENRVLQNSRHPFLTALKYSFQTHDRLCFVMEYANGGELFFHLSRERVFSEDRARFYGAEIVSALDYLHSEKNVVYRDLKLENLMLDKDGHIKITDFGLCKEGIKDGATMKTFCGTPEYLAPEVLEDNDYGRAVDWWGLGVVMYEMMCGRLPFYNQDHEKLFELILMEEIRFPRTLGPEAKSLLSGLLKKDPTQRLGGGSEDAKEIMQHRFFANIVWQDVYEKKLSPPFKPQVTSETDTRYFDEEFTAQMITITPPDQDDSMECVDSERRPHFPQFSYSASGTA
Summary of the method: (§3)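 C2C12 myoblasts were grown in high-glucose (25 mM) DMEM with 10% FBS and differentiated with 2% horse serum, then switched to low-glucose (5 mM) medium. Insulin resistance was induced with palmitate. Myotubes were treated at 10 μg/mL, exposed to insulin for 10 min and harvested. Total and phosphorylated signaling proteins were analysed by Western blot.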

Mus musculus [5] = assay: Effect on insulin signalling in high fat diet-induced obese C57BL/6J mouse assessed as increase in PI3K-P85 expression in skeletal muscle at 100 mg/kg administered via gavage for 2 weeks and measured after 6 hrs post dose by Western blot analysis; type: functional, organism-based; summary of the method: as §2
Mus musculus [6] = assay: Hypoglycemic activity in high fat diet-induced obese C57BL/6J mouse assessed as reduction in blood glucose level at 100 to 300 mg/kg […] and measured after 6 hrs post dose; type: functional, organism-based
Summary of the method: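 Obese male C57BL/6J mice (60% kcal fat diet for 16 weeks, gavage-acclimated for 2 weeks) received one oral gavage dose of 100 or 300 mg/kg in Labrasol. Fasting whole-blood glucose was read by glucometer at baseline and hourly. Results are given as mg/dL and % change from baseline at 6 h, mean ± SD versus vehicle.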

Mus musculus [7] = assay: Effect on total IRbeta expression in high fat diet-induced obese C57BL/6J mouse skeletal muscle at 100 to 300 mg/kg administered via gavage for 2 weeks and measured after 6 hrs post dose by Western blot analysis; type: organism-based; conditions: in vivo, po; summary of the method: as §2
C2C12 = assay: Activation of insulin signalling in palmitate-induced insulin resistant mouse C2C12 cells assessed as increase in glycogen level at 10 ug/ml; type: functional, cell-based
Summary of the method: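 Palmitate-treated, insulin-resistant C2C12 myotubes (differentiated in 2% horse serum, low-glucose DMEM) were treated at 10 μg/mL and exposed to insulin for 10 min before harvest. Glycogen was measured with a kit assay and expressed as ng released glucose/μg protein.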

[8] = target: Glycogen synthase kinase-3 alpha/beta (Mus musculus) (UniProt Q9WV60+Q2NL51); assay: Activation of insulin signalling in palmitate-induced insulin resistant mouse C2C12 cells assessed as increase GSK-3 alpha/beta phosphorylation at 10 ug/ml by Western blot analysis; type: cell-based; summary of the method: as §3
Glycogen synthase kinase-3 alpha/beta (Mus musculus), sequence (Q2NL51 whole entry, looked up): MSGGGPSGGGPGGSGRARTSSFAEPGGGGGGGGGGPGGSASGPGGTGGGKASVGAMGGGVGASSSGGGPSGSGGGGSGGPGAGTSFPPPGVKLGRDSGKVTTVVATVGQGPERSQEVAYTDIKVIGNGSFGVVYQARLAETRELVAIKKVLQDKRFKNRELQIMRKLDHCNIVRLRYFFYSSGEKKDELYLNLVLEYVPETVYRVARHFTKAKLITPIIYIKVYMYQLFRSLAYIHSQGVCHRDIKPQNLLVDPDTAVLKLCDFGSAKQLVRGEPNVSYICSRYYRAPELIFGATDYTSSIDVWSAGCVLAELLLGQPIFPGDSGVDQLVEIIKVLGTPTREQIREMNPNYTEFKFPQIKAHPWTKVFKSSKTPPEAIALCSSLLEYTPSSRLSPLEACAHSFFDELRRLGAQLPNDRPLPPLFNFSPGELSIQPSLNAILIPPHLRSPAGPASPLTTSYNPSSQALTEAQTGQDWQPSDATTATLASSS
Glycogen synthase kinase-3 alpha/beta (Mus musculus), sequence (Q9WV60 whole entry, looked up): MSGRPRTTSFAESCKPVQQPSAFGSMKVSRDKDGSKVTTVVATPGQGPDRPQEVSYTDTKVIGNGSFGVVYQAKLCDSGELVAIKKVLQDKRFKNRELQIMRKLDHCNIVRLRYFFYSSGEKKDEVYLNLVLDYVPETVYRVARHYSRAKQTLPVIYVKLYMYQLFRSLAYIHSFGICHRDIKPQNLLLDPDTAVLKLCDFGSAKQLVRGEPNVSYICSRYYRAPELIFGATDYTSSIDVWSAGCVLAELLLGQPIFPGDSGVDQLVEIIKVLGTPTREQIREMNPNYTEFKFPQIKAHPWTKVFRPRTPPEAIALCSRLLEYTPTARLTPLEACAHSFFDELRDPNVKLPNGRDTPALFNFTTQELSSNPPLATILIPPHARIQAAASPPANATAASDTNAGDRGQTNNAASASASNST

Mus musculus [9] = assay: Hypoglycemic activity in high fat diet-induced obese C57BL/6J mouse assessed as increase in insulin level at 300 mg/kg administered via gavage […] and measured after 6 hrs post dose; type: functional, organism-based
Summary of the method: (§4)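 Diet-induced obese male C57BL/6J mice were given one gavage dose (100 or 300 mg/kg, Labrasol vehicle). Fasting plasma insulin and C-peptide (ng/mL) were measured by ELISA 6 h after dosing, as mean ± SD versus vehicle.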

Mus musculus [10] = assay: Effect on insulin signalling in high fat diet-induced obese C57BL/6J mouse assessed as increase in IR-beta phosphorylation at tyrosine 1150 residue at 100 to 300 mg/kg administered via gavage for 2 weeks and measured after 6 hrs post dose by Western blot analysis; type: functional, organism-based; summary of the method: as §2
Mus musculus [11] = assay: Effect on insulin signalling in high fat diet-induced C57BL/6J mouse assessed as AKT phosphorylation at Ser […] residue in liver at 100 to 300 mg/kg administered via gavage for 2 weeks and measured after 6 hrs post dose by Western blot analysis; type: functional, organism-based; summary of the method: as §2
Mus musculus [12] = assay: Hypoglycemic activity in high fat diet-induced obese C57BL/6J mouse assessed as increase in C-peptide level at 100 to 300 mg/kg […] and measured after 6 hrs post dose; type: functional, organism-based; summary of the method: as §4
Mus musculus [13] = assay: Effect on insulin signalling in high fat diet-induced obese C57BL/6J mouse assessed as effect on AKT phosphorylation at threonine 308 residue expression in liver at 100 to 300 mg/kg administered via gavage for 2 weeks and measured after 6 hrs post dose by Western blot analysis; type: functional, organism-based; summary of the method: as §2
[14] = Toxicity in high fat diet-induced C57BL/6J mouse assessed as upregulation of total AKT expression in adipose tissue at 300 mg/kg administered via gavage for 2 weeks and measured after 6 hrs post dose by Western blot analysis; type: organism-based; conditions: in vivo, po; summary of the method: as §2
Mus musculus [15] = assay: Effect on insulin signalling in high fat diet-induced obese C57BL/6J mouse assessed as increase in AKT phosphorylation at serine […] residue in skeletal muscle at 100 to 300 mg/kg administered via gavage for 2 weeks and measured after 6 hrs post dose by Western blot analysis; type: functional, organism-based; summary of the method: as §2
Mus musculus [16] = assay: Effect on insulin signalling in high fat diet-induced C57BL/6J mouse assessed as AKT phosphorylation at Ser […] residue in adipose tissue at 100 to 300 mg/kg administered via gavage for 2 weeks and measured after 6 hrs post dose by Western blot analysis; type: functional, organism-based; summary of the method: as §2

| Activity [4] | Activity [8] | Compound | Activity [1] | Activity (Mus musculus [2]) | Activity [3] | Activity (Mus musculus [5]) | Activity (Mus musculus [6]) | Activity (Mus musculus [7]) | Activity (C2C12) | Activity (Mus musculus [9]) | Activity (Mus musculus [10]) | Activity (Mus musculus [11]) | Activity (Mus musculus [12]) | Activity (Mus musculus [13]) | Activity [14] | Activity (Mus musculus [15]) | Activity (Mus musculus [16]) |
| --- | --- | --- | --- | --- | --- | --- | --- | --- | --- | --- | --- | --- | --- | --- | --- | --- | --- |
|  |  | CN(C)C(=N)N=C(N)N [METFORMIN] | Non-Toxic |  |  |  |  |  |  |  |  |  |  |  |  |  |  |
| Active | Active | COc1ccc(CCC(=O)c2ccc(O)cc2O)cc1 |  | inactive | Non-Toxic | Active | Active | Non-Toxic | Active | Active | inactive | Active | Active | inactive | Toxic | Active | inactive |
